From PubChem
CDK5 p35 inh: inhibitors of human CDK5/p35 kinase | inhibition, % at 10 µM | Recombinant CDK5/p35, ADP-Glo luminescence, 60 min | AID 488839 | 0.01% of 330,000 active | Q00535+Q15078;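 active = highest replicate inhibition of at least 50% and at least 75% of replicates reaching 50%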;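 also: plate controls were DMSO neutral control for no effect and GW8510 at 10 µM for full effect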
Target sequence (Q00535 whole entry, looked up): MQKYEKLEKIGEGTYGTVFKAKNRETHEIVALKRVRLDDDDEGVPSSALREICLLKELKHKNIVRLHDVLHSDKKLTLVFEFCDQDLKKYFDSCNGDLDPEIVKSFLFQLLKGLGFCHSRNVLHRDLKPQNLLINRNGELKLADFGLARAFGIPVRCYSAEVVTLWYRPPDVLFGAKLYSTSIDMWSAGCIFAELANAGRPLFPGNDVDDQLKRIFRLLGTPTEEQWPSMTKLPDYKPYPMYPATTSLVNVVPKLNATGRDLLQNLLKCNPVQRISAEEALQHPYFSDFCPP
Target sequence (Q15078 whole entry, looked up): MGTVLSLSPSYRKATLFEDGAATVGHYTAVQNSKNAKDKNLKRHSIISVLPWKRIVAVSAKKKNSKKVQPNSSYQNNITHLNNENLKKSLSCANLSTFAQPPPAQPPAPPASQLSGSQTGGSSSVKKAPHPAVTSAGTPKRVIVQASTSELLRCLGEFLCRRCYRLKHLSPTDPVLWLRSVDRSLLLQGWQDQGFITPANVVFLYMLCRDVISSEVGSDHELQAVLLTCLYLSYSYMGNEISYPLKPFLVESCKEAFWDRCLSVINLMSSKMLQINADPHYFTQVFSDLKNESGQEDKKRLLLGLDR
SR-BI DiI inh: inhibitors of mouse SR-BI mediated HDL lipid uptake; 0.96% of 320,000 active; Q61009; AID 488896; inhibition, % at 12.5 µM; ldlA[mSR-BI] CHO cells, DiI-HDL uptake fluorescence, 3 h;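 active = mean replicate inhibition of at least 70% and a set share of replicates each scoring 70 or more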;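 also: 0% = median of neutral control wells and 100% = median of positive control wells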
SR-BI uptake up: enhances SR-BI lipid uptake from DiI-HDL; activation, % at 12.5 µM; 0.096% of 320,000 active; CHO ldlA[mSR-BI] cells, DiI-HDL uptake fluorescence, 3 h; 100 = double the neutral-control signal;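 active = mean replicate activation of at least 60% and every replicate at or above 60%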;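 also: 0% = median plate neutral-control signal and 100% = twice that signal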
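Material: SR-BI-overexpressing, LDLR-lacking CHO cells; schedule: compound exposure 3 h, 37 °C; reagent: DiI-labelled HDL at 10 µg/mL final; technique: bottom-read fluorescence, 550/595 nm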
dFosB act: activators of mouse delta FosB homodimer; P13346; AID 493131; 0.99% of 340,000 active; activation, % at 25 µM; purified delta FosB, TAMRA-CDK5 oligo fluorescence polarization; percent of positive-control signal above neutral wells;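 active = mean activation above about 17%, with every replicate also reaching it, limit read from the data, passing the limit was not always enough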
Starred values were filed as active, the others as inactive; ? = inconclusive; / = no result shown. Hits are enriched below; roughly 2% of the tested compounds scored in any of these assays.

SMILES	CDK5 p35 inh	SR-BI DiI inh	SR-BI uptake up	dFosB act
COc1cc(NC(=O)C2=C(N3CCOCC3)/C(=C/c3ccc(Cl)cc3)CC2)cc(OC)c1OC	-1	74*	-74	-16
CCC(C)(C)NC(=O)C(c1ccc(OC)cc1)N(C(=O)CCC(=O)Nc1cc(C)on1)c1ccc(F)cc1 (stereo not drawn)	0	-2	2	-15
CCn1cc(CNC(=O)c2cc(-c3cc(OC)ccc3OC)nc3ccccc23)c(C)n1	-1	78*	-78	-9
CC(Oc1cc2oc(=O)c3c(c2cc1Cl)CCC3)C(=O)NCc1cccnc1 (stereo not drawn)	/	86*	-86	-1
COc1ccc(/C=C/C(=O)Nc2cccc(S(=O)(=O)N3CCCC3)c2)cc1OC	0	80*	-80	4
CCOc1cc(C(=O)N2CCC(CC3CC(c4cccc(Br)c4)=NO3)(C(=O)NCC3CCCCC3)CC2)cc(OCC)c1OCC (stereo not drawn)	-2	74*	-74	-4
COc1ccc(S(=O)(=O)N2CCN(C(=O)CCc3c[nH]c4ccccc34)CC2)cc1	1	3	-3	-6
CCN(CC)C(=O)c1[nH]cnc1C(=O)NCC(=O)OCc1ccccc1	-3	-4	4	-3
O=C(c1cccc(S(=O)(=O)N2CCc3ccccc32)c1)N1CCOCC1	-1	-2	2	-9
CCCCn1c(N)c(-c2nc3ccccc3s2)c2c([N+](=O)[O-])nn(CC)c(=O)c21	3	67	-67	0
CCOCCCNC(=O)c1c[nH]c2c(CC)cccc2c1=O	0	-4	4	-16
COc1cc(/C=N/Nc2nncc3ccccc23)cc(OC)c1OC	3	57	-57	-7
CCN1C(=O)/C(=C2/Sc3ccc(OC)cc3N2C)SC1=Nc1cccc(O)c1	25	94*	-94	-10
Cc1cc(/C=N/n2c(COc3ccccc3)nc3ccccc3c2=O)c(O)c([N+](=O)[O-])c1	1	130*	-130	-3
CC(C)c1nc(SCC(=O)Nc2cccc(C(F)(F)F)c2)c2c(=O)n(C)c(=O)n(C)c2n1	0	46	-46	-11
COc1ccc(-c2[nH]n(-c3ccc([N+](=O)[O-])cc3)c(=O)c2C=NCc2ccccc2)cc1	0	87*	-87	-1
CCSc1nc(-c2ccc(OC)cc2)cc(-c2ccccc2)c1C#N	2	80*	-80	1
CCc1ccc2nc(N(CCN(C)C)C(=O)c3ccc4ccccc4c3)sc2c1	1	7	-7	22*
COc1ccc(Nc2ncnc3ccccc23)c(OC)c1	-1	5	-5	0
COc1ccc2c(=O)c3c(=O)n(Cc4ccco4)c(-c4cc(OC)c(OC)c(OC)c4)nc3oc2c1	1	74*	-74	-11
CC[C@@H](C)[C@H](CNC)NC[C@@H](Cc1cccc2ccccc12)NCCc1cccc(C(F)(F)F)c1	1	-38	38	19*
CSc1ccccc1OCc1cc(C(=O)NCCn2nc(C)cc2C)no1	1	72*	-72	-9
CN(Cc1c(F)cccc1Cl)C(=O)c1ccc2ccccc2n1	-2	/	/	-5
CCCCCc1cc(=O)oc2c(C(CCN3CCCCC3)c3ccc4c(c3)OCO4)c(OC)cc(OC)c12 (stereo not drawn)	2	3	-3	?
Cc1cc(C)nc(SSc2nc(C)cc(C)n2)n1	3	8	-8	0
SMILES	CDK5 p35 inh	SR-BI DiI inh	SR-BI uptake up	dFosB act
COc1ccc(/C=C/C2=CC(C)(C)NC(=S)N2)cc1OC	3	83*	-83	-4
CCOc1cc(C=NN=C2c3ccccc3-c3ccccc32)ccc1O	0	76*	-76	-2
NC(=S)NN=CCn1cc([N+](=O)[O-])c(=O)[nH]c1=O	0	18	-18	-7
COc1cc2nc(N(CCN(C)C)C(=O)c3ccc4ccccc4c3)sc2cc1OC	-3	8	-8	0
CCOc1ccccc1Nc1nnc(SCC(=O)N(C)C2CCS(=O)(=O)C2)s1 (stereo not drawn)	-2	75*	-75	-14
O=C(OCC(=O)N1CCCC1)c1cnc(Cl)c(Cl)c1	-1	-21	21	3
CCCCc1ccc(N=N/C(C(=O)Nc2ccc(NC(C)=O)cc2OC)=C(/C)O)cc1	2	78*	-78	-2
C=C(CN(C)C)C(=O)c1ccc(C)cc1C	1	85*	-85	-5
